Furin inh: inhibitors of human furin; 220,000 compounds, 0.061% hits; inhibition, % at 20 µM or 30 µM; purified furin, fluorogenic substrate cleavage; P09958; in the data active means inhibition above about 25%
Target sequence (P09958 108-714 limits assumed): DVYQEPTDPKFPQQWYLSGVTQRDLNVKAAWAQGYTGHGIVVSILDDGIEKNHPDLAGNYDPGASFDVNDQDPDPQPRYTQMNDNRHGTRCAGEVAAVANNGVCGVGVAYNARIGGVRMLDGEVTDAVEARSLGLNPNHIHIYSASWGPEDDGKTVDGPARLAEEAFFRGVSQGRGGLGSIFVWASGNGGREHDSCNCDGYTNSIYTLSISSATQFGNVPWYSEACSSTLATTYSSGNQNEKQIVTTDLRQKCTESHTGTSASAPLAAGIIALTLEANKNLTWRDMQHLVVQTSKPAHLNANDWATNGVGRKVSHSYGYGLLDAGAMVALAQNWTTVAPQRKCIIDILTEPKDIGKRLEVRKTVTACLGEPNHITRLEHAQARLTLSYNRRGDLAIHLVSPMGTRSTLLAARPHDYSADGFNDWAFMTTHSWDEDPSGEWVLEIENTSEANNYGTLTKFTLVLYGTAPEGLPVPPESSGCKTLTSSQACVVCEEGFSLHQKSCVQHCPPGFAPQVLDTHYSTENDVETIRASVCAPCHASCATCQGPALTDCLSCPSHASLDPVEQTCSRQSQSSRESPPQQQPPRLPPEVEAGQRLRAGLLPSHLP
FXIIa inh 1536: inhibitors of human coagulation factor XIIa | P00748 | purified FXIIa, Boc-QGR-AMC fluorogenic substrate, 2 h | inhibition, % at 5 µM | 220,000 compounds, 0.3% hits | AID 800; in the data active means inhibition above about 40%;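 further: 0% = enzyme with no compound and 100% = blank without enzyme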
FXIa inh 1536: blocks human coagulation factor XIa protease activity; P03951; purified FXIa, Boc-Glu-Ala-Arg-AMC fluorogenic substrate; inhibition, % at 5 µM; 220,000 compounds, 0.14% hits;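 active means inhibition of at least 40%; inactive means inhibition below 40%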;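 further: fluorescence of freed AMC excited at 355 nm; 0% = enzyme without compound and 100% = no enzyme blank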
Biofilm kill mix: mixture kills Candida albicans biofilm cells; C. albicans biofilm persisters + clotrimazole, fluorescence viability; primary screen in compound mixtures of four per well; 120,000 compounds, 0.02% hits; inhibition, % at 7.6 µM;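 active means inhibition above 30.3% in the primary screen of four-compound pools, then above 30% when the compound was retested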;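 further: compounds exposed to preformed 24 h biofilms for 48 h; 0% = untreated biofilm control and 100% = clotrimazole plus chlorhexidine kill blank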
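Assay system: C. albicans biofilms / Medium: RPMI/MOPS medium, pH 7.0 / Schedule: biofilm formation 24 h, compound exposure 48 h, 37 °C / Measured by: Alamar Blue fluorescence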
hK5 inh: kallikrein 5 (human) inhibition | inhibition, % at 5 µM | recombinant hK5, fluorogenic AMC substrate cleavage | 210,000 compounds, 0.59% hits | Q9Y337;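 active means inhibition of 40% or more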;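 further: 0% = enzyme controls without compound and 100% = no-enzyme blanks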
thrombin 1536: blocks human thrombin protease activity. P00734. alpha-thrombin, Boc-VPR-AMC fluorogenic substrate cleavage. inhibition, % at 5 µM. 220,000 compounds, 0.26% hits;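 active means inhibition at or above 40%; inactive means inhibition below 40%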;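 further: 0% = enzyme with no compound and 100% = wells without enzyme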
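Test system: human alpha-thrombin; medium: pH 7.5 Tris-saline with Tween 20; times: reaction at room temperature; signal: AMC fluorescence at 355 nm excitation and 460 nm emission; also added: Boc-VPR-AMC substrate, 15 µM final; dosing: one concentration per compound, 5 µM, with 0.2% DMSO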
The depositor's hits bear a star; · = no result given. Sampled rows, rich in hits. Any-hit rate of the full collection: about 1.1%.

SMILES | Furin inh | FXIIa inh 1536 | FXIa inh 1536 | Biofilm kill mix | hK5 inh | thrombin 1536
CN(C)N=Nc1nc2c(c(=O)n(C)c(=O)n2C)n1CC1CO1 (centres undefined) | 7.9 | 7.9 | -4.2 | 19.9 | -10.5 | -8.5
O=C(NCc1ccco1)c1ccc2c(c1)CCO2 | -0.4 | 52.2* | 10.0 | 26.3 | 53.3* | 31.9
CCOc1ccc(CCNC(=O)CCS(=O)(=O)c2ccc(OC)cc2)cc1OCC | -26.2 | 5.8 | -2.0 | 11.5 | -8.1 | 1.4
O=C1CN(C(=O)COc2cccc(F)c2)c2ccccc2N1 | -15.8 | 2.4 | 4.8 | 13.8 | -4.2 | 6.0
CCOc1ccccc1-n1nnnc1SCC(=O)NCc1ccco1 | -19.7 | 10.8 | -1.0 | 20.5 | 1.8 | -6.5
COc1ccc(-c2[nH]ncc2-c2ccc3c(c2)OCCO3)c(O)c1 | -20.0 | 8.5 | 9.3 | · | 49.3* | 100.7*
COc1cccc(/C=N/NC(=O)c2ccc(-c3ccccc3)cc2)c1O | -7.4 | -13.5 | -2.4 | · | -83.2 | -8.6
CCOC(=O)c1[nH]c2ccccc2c1NC(=S)Nc1cccc(C)c1 | -18.0 | 2.6 | 0.1 | 13.6 | -14.6 | 2.8
Cn1c(SCC(=O)c2ccccc2)nnc1-c1cccc(N)c1 | -1.6 | 106.2* | 15.2 | · | 60.5* | 5.9
COc1ccc(-n2c(CCC(=O)O)ccc2-c2ccccc2)cc1 | -3.3 | 13.0 | 9.3 | 9.7 | -8.9 | 5.1
Cn1c(=O)c2c(nc(Sc3ncnn3CC(=O)NC3CCCCC3)n2C)n(C)c1=O | -17.8 | 5.8 | -0.4 | 16.5 | 0.0 | -0.9
O=C(O)/C=C(\Oc1ccccc1)C1(O)CCCCC1 | -30.2 | 3.8 | 9.5 | 11.1 | 3.5 | -0.2
COc1ccc(CC(=O)n2nc(-c3ccccc3)nc2NCc2ccco2)cc1 | -14.2 | 12.7 | 6.5 | · | -19.2 | 92.8*
COc1ccc(N/C(=N\c2nc(C)cc(C)n2)NC(=O)C(C)C)cc1OC | -10.8 | -0.3 | -5.1 | · | 0.2 | 1.3
Oc1ccc(-c2nccc(-c3ccc(Cl)cc3)n2)cc1 | -10.9 | 7.4 | -4.8 | 2.1 | -6.0 | 2.4
O=C(NCCCc1ccccc1)c1ccc(Br)o1 | -4.9 | 20.3 | 1.4 | · | 49.1* | 38.0
COc1ccc(NC(=O)C2CCCCN2S(=O)(=O)c2ccc(F)cc2)cc1 (centres undefined) | -17.6 | 17.6 | 3.6 | · | 53.4* | 17.8
Cc1ccc(C)c(C2=CSC3=NCCN23)c1 | -22.8 | 17.7 | 6.1 | · | 79.9* | 12.4
CCOC(=O)C1=C(C)NC(=S)N(C(C)=O)C1c1ccc(OC)c(OC)c1 (centres undefined) | 11.7 | 47.5* | 17.4 | -7.0 | 47.7* | 21.4
CC(C)Oc1ccc(/C=N/NC(=O)C2CCCN2S(=O)(=O)c2ccc(Cl)cc2)cc1 (centres undefined) | -14.0 | 10.3 | -6.4 | · | 10.5 | 2.8
O=C(NCCN1CCc2ccccc2C1)C1CC(=O)N(C2CCCC2)C1 (centres undefined) | -16.5 | 73.1* | 4.9 | · | 2.4 | 0.5
CCOc1ccc(N(CC(=O)Nc2cccc(F)c2)S(=O)(=O)c2c(C)noc2C)cc1 | -7.1 | 44.9* | 11.4 | · | 41.9* | 23.2
CNC(=S)N/N=C/c1c(Cl)cccc1Cl | -6.4 | 10.3 | 0.6 | 9.2 | 14.5 | 35.3
O=c1[nH]c(-c2ccc(Cl)cc2)nc(=S)[nH]1 | -14.3 | 6.1 | 4.0 | 7.9 | -0.2 | 1.7
c1nc2n(n1)C1=C(CCCC1)C1(CCCCC1)N2 | -24.1 | 8.5 | 2.7 | 6.7 | 18.9 | -4.0
SMILES | Furin inh | FXIIa inh 1536 | FXIa inh 1536 | Biofilm kill mix | hK5 inh | thrombin 1536
CC(C)c1ccc(O)c(NC(=S)NC(=O)c2cccnc2)c1 | -0.3 | 40.6* | 20.0 | 17.2 | · | 2.5
CCOC(=O)C1=C(C)NC(=S)N(C(C)=O)C1c1ccc(Cl)cc1 (centres undefined) | -12.1 | 6.2 | 0.8 | 7.3 | -5.7 | -0.3
COc1ccccc1CN(CC(=O)NCc1ccco1)C(=O)CNS(=O)(=O)c1ccc(C)cc1 | -13.3 | 21.3 | 7.8 | · | -5.3 | 55.6*
COc1ccc2c(c1)C(c1ccc([N+](=O)[O-])cc1)=NNC(c1ccco1)=N2 | -9.4 | 7.6 | -2.7 | · | 42.1* | 5.5
Cc1cccc(C)c1OCC(=O)NNC(=O)c1ccoc1C | -13.4 | 15.5 | 0.2 | · | -7.0 | 0.6
CC1(C)CC(=O)C(C=NCCN2CCN(C(=O)CCl)CC2)=C(O)C1 | -9.5 | 5.9 | 1.3 | 24.8 | -0.2 | -5.1
CCNC(=S)Nc1cccc(F)c1C | -26.7 | 5.7 | -4.1 | 17.2 | -5.0 | -10.2
CCN(CC)C(=S)SCC(=O)Nc1ncc2c(n1)CCCC2=O | -15.4 | 10.2 | -4.2 | 17.4 | 2.0 | 0.3
CCC(=O)Oc1ccc2c(C)c(Cl)c(=O)oc2c1 | -112.5 | 31.9 | 6.2 | · | 17.1 | 47.0*
COc1ccc(Cl)cc1NC(=O)Nn1cnnc1 | -18.7 | 4.3 | -20.4 | · | 5.3 | -5.3
COc1ccc(OC)c(N=CC2=C(O)CC(C)(C)CC2=O)c1 | -2.6 | 19.3 | 3.5 | · | 6.1 | 7.2
CCOC(=O)c1cc2c(N)c(C(=O)c3ccc(Br)cc3)sc2[nH]c1=O | -3.6 | 10.9 | 2.1 | -1.0 | 0.8 | -6.7
CCCn1[nH]cc(SC)c(=O)c1=O | -8.0 | 16.2 | 5.5 | · | 121.6* | 17.2
COC(=O)Nc1sc(C)nc1-c1ccccc1 | -20.9 | 8.2 | -1.0 | · | -17.9 | -3.6
CCN1CCN(CC(=O)Nc2cc(C)on2)CC1 | -5.5 | 26.8 | 45.5* | 15.0 | 41.6* | 3.0
Cc1ccc(N(CC(O)CN2C(=O)NC(C)(C)C2=O)S(=O)(=O)c2ccc(C)cc2)cc1 (centres undefined) | 11.0 | 49.2* | 34.4 | 10.2 | 31.2 | 12.0
Cc1c(NS(=O)(=O)c2ccc(Cl)c(C(=O)OC(C)C(=O)NCc3ccco3)c2)c(=O)n(-c2ccccc2)n1C (centres undefined) | -22.2 | 7.7 | 2.8 | 6.8 | -1.1 | ·
O=C(NNC(=O)c1cccs1)c1ccc(Br)o1 | -14.7 | 18.3 | 43.4* | 9.4 | -14.3 | 17.0
COc1ccc(-c2cc(C(F)(F)F)n3nc(C(=O)N4CCOCC4)nc3n2)cc1 | -10.6 | 8.9 | 0.6 | · | -3.4 | -5.7
COc1ccc(N2C(=S)N=C(Nc3ccccc3)C23CCCCC3)cc1 | -31.3 | 10.1 | -2.1 | 12.3 | 0.7 | 101.1*
Cc1ccc([N+](=O)[O-])cc1N | -25.8 | 6.1 | 12.9 | 10.9 | -16.9 | -0.3
COC(C[C@H](O)C[C@@H](O)[C@H](C)OCc1ccccc1)OC | -5.0 | 46.3* | 25.7 | 10.6 | 16.6 | -2.6
COc1ccc(N=C2SC(C(N)=O)CC(=O)N2Cc2ccc3c(c2)OCO3)cc1 (centres undefined) | -26.8 | 5.2 | -0.4 | 24.0 | -10.8 | -9.1
COc1ccc(C(=O)Nc2cccc(NC(C)=O)c2)cc1OC | -13.7 | 14.3 | 6.7 | 9.4 | -0.2 | 1.7

Source: PubChem (several laboratories)
